The results in this text go back to ChEMBL document CHEMBL4513216, “Probing the Open Global Health Chemical Diversity Library for Multistage-Active Starting Points for Next-Generation Antimalarials” (ACS Infect Dis, 2020).

The nature of the series: Toxicity liver stage against HepG2, at 10uM. The following applies: human, HepG2-A16-CD81EGFP cells; read-out: INHIBITION
Further details: test concentration 10 uM, cell line HepG2-A16-CD81EGFP. Format: cell-based. Put shortly: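 Uninfected HepG2-A16-CD81EGFP cells, 3 × 10^3 per well, 1536-well, plated on prespotted compound at 10 μM final, parasite-free screening media added to match infected plates; puromycin 10 μM positive, DMSO 0.5% negative; run in parallel with 48 h PbLuc assay at 37 °C, 5% CO2; viability by CellTiter-Glo luminescence, normalized to controls.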
Regarding `COc1ccc(C(=O)Nc2c(C)nc3cccc(C)n3c2=O)cc1`, the cytotoxicity at 10 µM is 8.1%.

For the molecule `O=C(Nc1nc2c(s1)CN(S(=O)(=O)C1CC1)CC2)c1ccc(=O)[nH]c1`, the cytotoxicity at 10 µM was -11.1%.

In the case of `c1cncc(COCC2CNCc3nccn3C2)c1` (configuration not stated), the cytotoxicity at 10 µM worked out at 14.2%.

For the molecule `CN(C)c1ccc2c(c1)CN(C(=O)c1cnccn1)C2c1cnco1` (configuration not stated), the cytotoxicity at 10 µM was 3.55%.

In the case of `CC(C)OC[C@H]1CCC[C@]12CN(S(=O)(=O)C1CC1)CCO2`, the cytotoxicity at 10 µM is -2.51%.

Consider `CC(C)(C)C(=O)N1CCC2(CC1)CC(Oc1ccccc1)CO2` (configuration not stated), for which the cytotoxicity at 10 µM worked out at 4.12%.

As for `c1cncc(CN2CCn3cc(Cn4cccn4)nc3C2)c1`, the cytotoxicity at 10 µM was determined as 4.93%.

Consider `CN1CC(=O)N(c2ccsc2)CC12CCN(Cc1nccn1C)C2` (configuration not stated), for which the cytotoxicity at 10 µM was -0.269%.

Turning to `COc1cccc2c1ccn2CC(=O)N1CCCC(C(=O)O)C1` (configuration not stated), the cytotoxicity at 10 µM came to 6.28%.

For `O=c1[nH]c2nc(N3CCOCC3)ncc2c(=O)n1-c1cccc(F)c1`, the cytotoxicity at 10 µM turned out to be 9.32%.

Turning to `O=c1[nH]cnc2[nH]c(N3CCOCC3)nc12`, the cytotoxicity at 10 µM stood at 2.9%.

With `CC(=O)N1[C@H](Cn2cncn2)C[C@@H]2CN(c3ccc(C)nn3)CC[C@@H]21`, the cytotoxicity at 10 µM is -13.4%.

Consider `CS(=O)(=O)Nc1ccn(Cc2ccc(F)cc2Cl)n1`, for which the cytotoxicity at 10 µM turned out to be 6.64%.

`O=C(Cn1cc(Cl)cn1)NCCN1CCC(O)(c2ccc(F)cc2)CC1`: the cytotoxicity at 10 µM came to 3.41%.

As to `CCC(CC)C(=O)N1CCCc2c(cnn2C)C1`, the cytotoxicity at 10 µM came out at 6.55%.

Consider `O=C(c1cnccn1)N1CCCC(Cc2ccccn2)C1` (configuration not stated), for which the cytotoxicity at 10 µM amounted to 6.95%.

As to `COCC(=O)N1CCCC1c1ccnc(Nc2cnccn2)n1` (configuration not stated), the cytotoxicity at 10 µM is -4.3%.

As to `CNc1cncc(C2CCCN(S(C)(=O)=O)C2)n1` (configuration not stated), the cytotoxicity at 10 µM came to 3.19%.

Turning to `CN(Cc1cscn1)Cc1cc2c(cc1Br)OCO2`, the cytotoxicity at 10 µM is -4%.

As to `Cc1ccnc2c1NC(=O)CN2C(=O)CCC(F)(F)F`, the cytotoxicity at 10 µM is -15%.

For the molecule `CSCc1cc(F)ccc1CNC(=O)N1CCC[C@@H]1CO`, the cytotoxicity at 10 µM came to 4.8%.

Consider `CCOc1ccccc1NC(=O)CN(C)Cc1ccccc1Cl`, for which the cytotoxicity at 10 µM is -6.93%.

Regarding `Cc1cc(CN(C)S(=O)(=O)N2CCCC2c2ccc(C)o2)no1` (configuration not stated), the cytotoxicity at 10 µM was 3.33%.

On to `Cc1ccc(C)c(NC(=O)c2cc(S(=O)(=O)N3CCSCC3)c[nH]2)c1`, for which the cytotoxicity at 10 µM was -0.185%.

For the molecule `CCSc1ccc(C(=O)NCCc2nnc(-c3ccco3)[nH]2)cn1`, the cytotoxicity at 10 µM came to 10.7%.

In the case of `COC1CCCN(C(=O)NCC(C)(C)SC)C1` (configuration not stated), the cytotoxicity at 10 µM turned out to be 10.5%.

Consider `CCn1cc(CN(C)S(=O)(=O)N2CCCC2c2ccco2)cn1` (configuration not stated), for which the cytotoxicity at 10 µM amounted to 9.14%.

Regarding `Cc1cc(S(C)(=O)=O)c(C)c(S(=O)(=O)N2CCN(C)CC2)c1`, the cytotoxicity at 10 µM is 11.7%.

For `Cc1cccc(N2N=C(C(=O)NC(C)Cc3ccco3)CCC2=O)c1` (configuration not stated), the cytotoxicity at 10 µM was -9.6%.

`CCCn1nnnc1CSCc1cn2c(C)cccc2n1`: the cytotoxicity at 10 µM was determined as 8%.

Regarding `CC(C)c1nc(CNC(C(=O)N2CCOCC2)C(C)C)no1` (configuration not stated), the cytotoxicity at 10 µM turned out to be 6.43%.

Take `NC(=O)[C@@H]1Cc2ccccc2CN1S(=O)(=O)N1CCCCCC1`: the cytotoxicity at 10 µM worked out at 15.6%.

For `CC(NC(=O)Cc1ccccc1F)(C(N)=O)c1cccc(Cl)c1` (configuration not stated), the cytotoxicity at 10 µM is 17.6%.

For `Cc1cc(C)n(C2CCCN(C(=O)Cn3ccc(=O)n(C)c3=O)C2)n1` (configuration not stated), the cytotoxicity at 10 µM stood at 0.437%.

As for `CCC(=O)N1CCN(C(=O)NC2CCc3ccccc3C2)CC1` (configuration not stated), the cytotoxicity at 10 µM is -15.9%.

`Cc1cc(C)n(-c2cncc(N3CCN(C(=O)C(C)(C)C)CC3)n2)n1`: the cytotoxicity at 10 µM is -3.22%.

In the case of `O=C(CN1CCCC1Cn1cncn1)NC(C1CC1)C1CC1` (configuration not stated), the cytotoxicity at 10 µM was -12.8%.

In the case of `Cc1nnnn1-c1ccc(CC(=O)N2CCOCC(O)C2)cc1` (configuration not stated), the cytotoxicity at 10 µM is -7.46%.

`CCn1c(C2CCNCC2)nn(CCn2cncn2)c1=O`: the cytotoxicity at 10 µM was -6.26%.

On to `O=S(=O)(CC1CC1)c1ncc(CN2CCOCC2)n1CC1CCCO1` (configuration not stated), for which the cytotoxicity at 10 µM is -3.06%.

Take `Cc1c(C(C)NC2CCCC2)cnn1-c1ccc(F)cc1F` (configuration not stated): the cytotoxicity at 10 µM was 4.91%.

Consider `Cc1nc(O)cc(CN2CCC=C(CN(C)C(=O)c3ccco3)C2)n1`, for which the cytotoxicity at 10 µM is 8.82%.

As to `CCCc1noc(C2CC(=O)N(C(C)(C)C)C2)n1` (configuration not stated), the cytotoxicity at 10 µM came to 0.0198%.

Turning to `COc1ccc(CCNC(=O)N2CCN(C)[C@@H]3CS(=O)(=O)C[C@@H]32)cc1`, the cytotoxicity at 10 µM was found to be 6.05%.

As for `CN(Cc1nncn1C)C(=O)c1cc(COc2ccccc2F)[nH]n1`, the cytotoxicity at 10 µM worked out at 2.14%.

As for `CCN(Cc1ccncc1)C(=O)C1COc2c(cccc2OC)C1` (configuration not stated), the cytotoxicity at 10 µM turned out to be 3.4%.

`O=C1NCCN(C(=O)CN2CCOC2=O)C1c1cccc(F)c1` (configuration not stated): the cytotoxicity at 10 µM turned out to be 8.91%.

For the molecule `NCCc1nc(N[C@@H](CO)c2ccccc2)c2ccccc2n1`, the cytotoxicity at 10 µM came to 9.24%.

For `Cc1nn(C)c(Oc2ccc(Cl)cc2)c1CN1CCC(CN)C1` (configuration not stated), the cytotoxicity at 10 µM was -7.52%.

As to `CCc1oc(C(=O)NCCc2cc(O)nc(C)n2)cc1CN1CCCC1`, the cytotoxicity at 10 µM came out at 13.1%.

As for `COc1cc(-c2ccc(F)c3c2OC(CN)C3)cc(OC)c1OC` (configuration not stated), the cytotoxicity at 10 µM was found to be 1.35%.

Regarding `CNC(=O)CN(C)c1nc(-c2ccncc2)nc2c1CCN(C(C)=O)C2`, the cytotoxicity at 10 µM was -5.13%.

As for `CCn1nc(C)c(CCn2ccnc2-c2cc3n(n2)CCCNC3)c1C`, the cytotoxicity at 10 µM is -2.1%.

Consider `COc1ccc(F)cc1C(C(=O)O)N1CCSCC1` (configuration not stated), for which the cytotoxicity at 10 µM is -4.2%.

With `O=C(c1ccc2c(c1)OCO2)N1CCC(Nc2cccnn2)CC1`, the cytotoxicity at 10 µM was -15.6%.

On to `CCOc1ccnc(N2CCN(C(=O)c3ccc(OC)cc3)CC2)n1`, for which the cytotoxicity at 10 µM is -15.6%.

`CN(CC(=O)NCc1ccccn1)C1CCCN(c2cccnn2)C1` (configuration not stated): the cytotoxicity at 10 µM was -9.06%.

On to `CC1CN(C)c2ccccc2N(C(=O)c2ccc(=O)n(C)c2)C1` (configuration not stated), for which the cytotoxicity at 10 µM is -3.51%.

`O=C(NCCn1ccnc1)N1CCCC1c1ccncc1` (configuration not stated): the cytotoxicity at 10 µM is -10.9%.

In the case of `CC(Cn1ccnc1)NC(=O)N1CCN(Cc2ccsc2)CC1` (configuration not stated), the cytotoxicity at 10 µM is -6.33%.

On to `CC(C)(C)C(O)CN1CCN(C(=O)c2ccc3c(c2)COC3)CC1` (configuration not stated), for which the cytotoxicity at 10 µM was -2.42%.

For the molecule `CCc1noc(C)c1C(=O)N1CCCC1c1c(C)nn(C)c1C` (configuration not stated), the cytotoxicity at 10 µM was -6.97%.

With `c1coc(-c2noc(CN3CCCC3Cn3cncn3)n2)c1` (configuration not stated), the cytotoxicity at 10 µM was -0.282%.

For the molecule `CN(Cc1ccsc1)C(=O)Nc1ccc(S(C)(=O)=O)cc1`, the cytotoxicity at 10 µM was -4.77%.

Regarding `CCOc1ccnc(N2CCN(C(=O)c3cnc[nH]3)CC2)n1`, the cytotoxicity at 10 µM is -2.06%.

With `CCc1nc(CN(C)CC(N)=O)cs1`, the cytotoxicity at 10 µM was -8.9%.

On to `CC(C)c1nc(CN(CC(N)=O)C(C)C)cs1`, for which the cytotoxicity at 10 µM was -14.4%.

Take `Cc1cccc(C(=O)N2CCN(C(=O)Cc3ccccn3)CC2)c1C`: the cytotoxicity at 10 µM was -12.3%.

Take `Cn1cc(C(=O)CC2CCCN2C(=O)c2c[nH]c3ccccc23)cn1` (configuration not stated): the cytotoxicity at 10 µM was -1.39%.

Consider `CN(C)CCN1CCC(CNCc2c[nH]nc2C(C)(C)C)CC1`, for which the cytotoxicity at 10 µM is -3.21%.

Regarding `CCOCCN1CCN(CC(=O)N2CCCC2)CC1CC` (configuration not stated), the cytotoxicity at 10 µM is -2.47%.

`Cc1nc(C)n(C2CCCN(C(=O)c3cn4cccnc4n3)C2)n1` (configuration not stated): the cytotoxicity at 10 µM was -0.776%.

Take `COCCCC(=O)N1CCC(Nc2cccnn2)CC1`: the cytotoxicity at 10 µM is -3.69%.

As to `Cc1cnn(CC2CCCN2C(=O)c2cccnc2-n2cncn2)c1` (configuration not stated), the cytotoxicity at 10 µM is -3.29%.

On to `CC(C)(C)c1nc(CN2CCCC2CCc2ccccc2)no1` (configuration not stated), for which the cytotoxicity at 10 µM was -5.95%.

For `CCn1cnnc1CNC(=O)N1CCN(c2cccc(OC)c2)CC1`, the cytotoxicity at 10 µM was -8.62%.

`Cc1ccc(NC2CCN(C(=O)c3ccsc3)CC2)nn1`: the cytotoxicity at 10 µM was -9.08%.

In the case of `Cc1cc(CN(C)C(=O)c2cc3c([nH]c2=O)CCCC3=O)no1`, the cytotoxicity at 10 µM is -3.59%.

As for `COc1ccccc1C1(C(=O)NCCN2CCOCC2)CCOCC1`, the cytotoxicity at 10 µM is -11.6%.

Turning to `O=C(CCCOc1ccccc1Cl)N1CCCC(n2cncn2)C1` (configuration not stated), the cytotoxicity at 10 µM was -0.0868%.

As to `CCc1nc(CN2CCCC(NCc3nc4cccnc4[nH]3)C2)no1` (configuration not stated), the cytotoxicity at 10 µM was 1.92%.

Consider `CN1CCOC(CNCc2nc(-c3ccccc3)cs2)C1` (configuration not stated), for which the cytotoxicity at 10 µM is -11.5%.

Consider `COc1ncccc1NC(=O)C1CCN(S(C)(=O)=O)CC1`, for which the cytotoxicity at 10 µM was -5.74%.

For the molecule `COC(=O)N1CCCN(C(=O)NCc2ccc(Cl)s2)CC1`, the cytotoxicity at 10 µM was determined as 1.76%.

With `CCn1c(C)nnc1CN(C)C1CCN(CCn2cccn2)C1` (configuration not stated), the cytotoxicity at 10 µM stood at 1.49%.

As for `CCc1nc(C2CCCN2Cc2nccn2Cc2ccccc2)no1` (configuration not stated), the cytotoxicity at 10 µM was determined as 0.89%.

For the molecule `COc1cccc(-c2nc(CNCCn3cccn3)cs2)c1`, the cytotoxicity at 10 µM came out at 2.43%.

Turning to `c1csc(CN2C[C@@H]3COC[C@]3(COCc3ccncc3)C2)c1`, the cytotoxicity at 10 µM worked out at 18%.

`COc1cccc(CN2CCC3(CCN(c4ncc(C)cn4)CC3)C2)c1`: the cytotoxicity at 10 µM is -6.5%.

As for `COc1ccc(CN2CCOC3(CCCN(c4nnc(C)o4)C3)C2)cc1` (configuration not stated), the cytotoxicity at 10 µM was -23.6%.

On to `CN(C)S(=O)(=O)N1C[C@H]2CCC[C@@]2(COCc2ccccn2)C1`, for which the cytotoxicity at 10 µM amounted to 0.718%.

As for `CCN1CCn2c(C)cnc2C12CCN(C(=O)c1ccc(Cl)cc1)CC2`, the cytotoxicity at 10 µM came to 1.22%.

In the case of `CNCCc1nc2cc(Cl)ccc2[nH]1`, the cytotoxicity at 10 µM came to 21.2%.

Turning to `O=C(NCc1ccccn1)[C@H]1COC[C@H]2CN(Cc3ccoc3)C[C@H]21`, the cytotoxicity at 10 µM amounted to 1.54%.

On to `CC1N(CC2CC2)C(=O)COC12CCN(Cc1nccs1)CC2` (configuration not stated), for which the cytotoxicity at 10 µM is -8.19%.

Regarding `Cc1ccc2c(n1)N(CC1CC1)CCN(Cc1ccco1)C2`, the cytotoxicity at 10 µM was 2.75%.

On to `c1cncc(COC[C@H]2CC[C@H]3[C@H](CCN3Cc3cccs3)O2)c1`, for which the cytotoxicity at 10 µM turned out to be 3.45%.
